Here are results for nine compounds from PMC3063522 (Journal of agricultural and food chemistry, 2011).

Each structure is given as a SMILES string. Values after ≈ are worked out from the molar mass of the structure shown. “Also recorded” adds a separate entry of the source.

The nature of series [1]: Cytotoxicity towards HL-60 cells in the antioxidant assay. It is filed as cell-based. As to conditions: human, HL-60 promyelocytic leukemia cells.
The nature of series [2]: Cytotoxicity. It is filed as cell-based. To be noted: African green monkey, Vero kidney fibroblasts. In outline: (§1)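 Anti-proliferative assay run alongside four human tumour lines (SK-MEL, KB, BT-549, SK-OV-3) and two noncancerous kidney lines (Vero, LLC-PK11). Doxorubicin served as the positive control.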
Series [3] in a line: Cytotoxicity. It is filed as cell-based. To be noted: human, SK-MEL malignant melanoma cells. Summed up: as §1
The nature of series [4]: Cytotoxicity. It is filed as cell-based. To be noted: human, KB oral epidermal carcinoma cells. Summed up:
as §1

Series [5] in a line: Cytotoxicity. It is filed as cell-based. To be noted: human, SK-OV-3 ovary carcinoma cells. In outline: as §1
The next series deals with Phomopsis obscurans. As to the kind of experiment: Antifungal broth dilution microbioassay, Phomopsis obscurans. It is filed as cell-based. Summed up:
(§2)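 Broth microdilution adapted from the NCCLS M27-A yeast method for conidia-forming filamentous plant-pathogenic fungi. The commercial fungicide captan served as the internal standard in every assay. Means were compared by SAS analysis of variance with Fisher's protected LSD. For P. viticola and P. obscurans, activity was read at 120 and 144 h of incubation.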
For orientation: Broth dilution looks for growth in wells or tubes with falling amounts of substance.

Series [6] in a line: Cytotoxicity to RAW 264.7 cells in the iNOS assay. It is filed as cell-based, mouse. To be noted: mouse, RAW 264.7 macrophages.
Series [7] in a line: Cytotoxicity. It is filed as cell-based. As to conditions: pig, LLC-PK11 kidney epithelial cells. Summed up: as §1
Series [8] is described as follows: Cytotoxicity. It is filed as cell-based. As to conditions: human, BT-549 breast ductal carcinoma cells. Summed up: as §1
Series [9] concerns adult A. aegypti female mosquitoes. Kind of series: Adult mosquito topical toxicity assay. It is filed as in vivo. To be noted: topical, 3.12 μg per insect; acetone/DMSO control gave 5.8±1.8%.
The subject of another series is RAW 264.7 cells. As to the kind of experiment: Cytotoxicity to RAW 264.7 cells in the iNOS assay. It is filed as cell-based, mouse. To be noted: RAW 264.7 cells, same assay.
The next series has as its system Phomopsis viticola. As to the kind of experiment: Antifungal broth dilution microbioassay, Phomopsis viticola. It is filed as cell-based. In outline:
as §2

In another series the test system is mosquito larvae. As to the kind of experiment: Mosquito larvae toxicity bioassay. It is filed as in vivo. To be noted: Figure 4. Summed up:
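Larval toxicity bioassay, run in triplicate. Controls were untreated, DMSO-acetone carrier, and permethrin as the positive control.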

For the next series, the system named is Botrytis cinerea. Kind of series: Antifungal broth dilution microbioassay, Botrytis cinerea. It is filed as cell-based. Summed up: as §2
For series [10] the following is noted: homologous standards for the HPLC regression; cited from earlier work.
The mark [11] stands for this setting: 120 and 144 h (from 120 to 144 h).

In general, IC50 refers to the midpoint of a concentration-inhibition curve. Read a low IC50 as greater potency.

Turning to `CC(C)/C=C/c1c(O)cc(/C=C/c2ccc(O)c(O)c2)cc1O` [Compound 1, arachidin-1], the IC50 in series [1] turned out to be 5.2 µg/mL (≈ 16.6 µM); in the series “Cytotoxicity [2]”, 12 µg/mL (≈ 38.4 µM); in the series “Cytotoxicity [3]”, 15 µg/mL (≈ 48 µM); in the series “Cytotoxicity [4]”, 4.8 µg/mL (≈ 15.4 µM); in “Cytotoxicity [5]”, 14.5 µg/mL (≈ 46.4 µM); in [6] it was 8.3 µg/mL (≈ 26.6 µM). The figures for the IC50 in “Cytotoxicity [7]” and in the series “Cytotoxicity [8]” were 2.8 µg/mL (≈ 8.96 µM) and 4.8 µg/mL (≈ 15.4 µM), respectively. Further, in the series on Phomopsis obscurans (setting [11]), the “Antifungal activity against P. obscurans” value is “did not exhibit any activity”. In addition, the “Adult mosquito mortality rate ± SD” value in [9] is “marginally active”.

On to `CC(C)(O)C(O)Cc1cc(/C=C/c2cc(O)cc(O)c2)ccc1O` (stereo not drawn) [Compound 7, arahypin-2], for which the IC50 (in series [1]; in “Cytotoxicity [2]”; in the series “Cytotoxicity [3]”; in “Cytotoxicity [4]”; in “Cytotoxicity [5]”; in series [6]) was above 25 µg/mL throughout. The IC50 in the series “Cytotoxicity [7]” and in “Cytotoxicity [8]” was above 25 µg/mL throughout. The “Antifungal activity against P. obscurans” value in the series on Phomopsis obscurans (setting [11]) is “highest levels of inhibition”; with Phomopsis obscurans (120 h), “very high”; in the series on Phomopsis obscurans (144 h of incubation), “extremely low”. Further, in series [9], the “Adult mosquito mortality rate ± SD” value is given as “marginally active”.

Regarding `CC(C)/C=C/c1c(O)cc(/C=C/c2ccc(O)cc2)cc1O` [Compound 3, arachidin-3], the IC50 (in series [1]; in “Cytotoxicity [2]”; in the series “Cytotoxicity [3]”; in the series “Cytotoxicity [4]”; in the series “Cytotoxicity [5]”; in [6]) was above 25 µg/mL throughout. In addition, the IC50 in the series “Cytotoxicity [7]” and in the series “Cytotoxicity [8]” was above 25 µg/mL throughout. In addition, the “Antifungal activity against P. obscurans” value in the series on Phomopsis obscurans (setting [11]) is “did not exhibit any activity”. Moreover, the “Inhibition of iNOS activity (NO production) in RAW 264.7 cells IC50 Cytotoxicity” value with RAW 264.7 cells is “no cytotoxicity”.

Regarding `Oc1ccc(/C=C/c2cc(O)cc(O)c2)cc1` [Compound 24, resveratrol, reference compound], the IC50 in [1] was 8 µg/mL (≈ 35 µM); in the series “Cytotoxicity [2]”, above 25 µg/mL; in the series “Cytotoxicity [3]”, above 25 µg/mL; in “Cytotoxicity [4]” it was above 25 µg/mL; in the series “Cytotoxicity [5]”, above 25 µg/mL; in series [6], above 25 µg/mL. The IC50 in the series “Cytotoxicity [7]” and in “Cytotoxicity [8]” was above 25 µg/mL throughout. Further, the “Inhibition of iNOS activity (NO production) in RAW 264.7 cells IC50 Cytotoxicity” value with RAW 264.7 cells is recorded as “no cytotoxicity”. The “Antifungal activity against P. viticola” value with Phomopsis viticola (at the highest concentrations, Figure 2D) was “essentially inactive”. Also, in the series with mosquito larvae, the “Toxicity to mosquito larvae” value is given as “significantly lower toxicity”. In addition, the entries for the “Growth inhibition of B. cinerea” value in the series with Botrytis cinerea (48 h) and in the series with Botrytis cinerea (72 h) were “minimal activity” and “no activity”, respectively.

For `CC(C)=CCc1c(O)cc(/C=C/c2ccc(O)cc2)cc1O` [Compound 2, arachidin-2], the IC50 was 16 µg/mL (≈ 54 µM) in [1]; 13.5 µg/mL (≈ 45.6 µM) in the series “Cytotoxicity [2]”; 20 µg/mL (≈ 67.5 µM) in “Cytotoxicity [3]”; 22.5 µg/mL (≈ 75.9 µM) in the series “Cytotoxicity [4]”; above 25 µg/mL in “Cytotoxicity [5]”; above 25 µg/mL in [6]. Also, the IC50 in the series “Cytotoxicity [7]” came out at 13.5 µg/mL (≈ 45.6 µM); in the series “Cytotoxicity [8]” it was 7.5 µg/mL (≈ 25.3 µM). Besides, the “Antifungal activity against P. obscurans” value in the series with Phomopsis obscurans (setting [11]) is on record as “did not exhibit any activity”. In the series with RAW 264.7 cells, the “Inhibition of iNOS activity (NO production) in RAW 264.7 cells IC50 Cytotoxicity” value is recorded as “no cytotoxicity”.

Regarding `CCCc1ccccc1` [propylbenzene], the “log P (known constants of standards)” value in series [10] was 3.69.

For the compound `COc1cc(/C=C/c2ccc(O)cc2)cc(OC)c1` [Compound 21, pterostilbene], the IC50 was 21 µg/mL (≈ 81.9 µM) in [1]; above 25 µg/mL in “Cytotoxicity [2]”; above 25 µg/mL in “Cytotoxicity [3]”; above 25 µg/mL in “Cytotoxicity [4]”; above 25 µg/mL in “Cytotoxicity [5]”; above 25 µg/mL in series [6]. Also, the 50% inhibitory concentration (IC50) in “Cytotoxicity [7]” and in “Cytotoxicity [8]” was above 25 µg/mL throughout. Also, the “Inhibition of iNOS activity (NO production) in RAW 264.7 cells IC50 Cytotoxicity” value in the series with RAW 264.7 cells is given as “no cytotoxicity”. Further, the “Toxicity to mosquito larvae” value in the series on mosquito larvae was “highest activity; also recorded: somewhat greater activity”.

As to `CC(C)=CCc1c(O)cc(/C=C/c2ccccc2)cc1O` [Compound 5, chiricanine A], the IC50 in series [1] is 19 µg/mL (≈ 67.8 µM); in the series “Cytotoxicity [2]”, above 25 µg/mL; in the series “Cytotoxicity [3]” it was 20 µg/mL (≈ 71.3 µM); in the series “Cytotoxicity [4]” it was above 25 µg/mL; in “Cytotoxicity [5]”, above 25 µg/mL; in [6], 13 µg/mL (≈ 46.4 µM). The IC50 is 19.5 µg/mL (≈ 69.6 µM) in the series “Cytotoxicity [7]” and above 25 µg/mL in the series “Cytotoxicity [8]”. The results for the “Antifungal activity against P. obscurans” value with Phomopsis obscurans (setting [11]) and in the series on Phomopsis obscurans (144 h of incubation) were “highest levels of inhibition” and “more fungicidal; also recorded: very high”, respectively. Further, the “Antifungal activity against P. viticola” value in the series on Phomopsis viticola (144 h of incubation) was “more fungicidal”. The “Toxicity to mosquito larvae” value with mosquito larvae was “significantly lower toxicity”. Further, in [9], the “Adult mosquito mortality rate ± SD” value amounted to 6.7±5.8%.

As to `CC1(C)C=Cc2c(O)cc(/C=C/c3ccc(O)cc3)cc2O1` [Compound 10, arahypin-5], the 50% inhibitory concentration (IC50) in series [1] is 4.5 µg/mL (≈ 15.3 µM); in “Cytotoxicity [2]”, above 25 µg/mL; in “Cytotoxicity [3]”, 17.5 µg/mL (≈ 59.5 µM); in “Cytotoxicity [4]”, above 25 µg/mL; in “Cytotoxicity [5]”, above 25 µg/mL; in series [6], 16 µg/mL (≈ 54.4 µM). Besides, the IC50 was 19.5 µg/mL (≈ 66.2 µM) in “Cytotoxicity [7]” and above 25 µg/mL in “Cytotoxicity [8]”. The “Antifungal activity against P. obscurans” value with Phomopsis obscurans (144 h of incubation) is on record as “more fungicidal”. For the same compound, the “Antifungal activity against P. viticola” value in the series on Phomopsis viticola (144 h of incubation) is “more fungicidal”. The “Adult mosquito mortality rate ± SD” value in series [9] was determined as 5.8±1.8%.
